According to ChEMBL document CHEMBL3526154, “Metabolism, pharmacokinetics, tissue distribution, and stability studies of the prodrug analog of an anti-hepatitis B virus dinucleoside phosphorothioate” (Drug Metab Dispos, 2012):

Assays:
Conditions in all cases: in vivo; call rule not given here
[1] = Drug excretion in male Sprague-Dawley rat feces at 10 mg/kg, po administered as single dose measured at 4 to 24 hrs post-dose by liquid scintillation counting analysis; assay type: ADME, organism-based; parameters: dose 10 mg/kg, route oral
Summary of the method: (§1)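 Single [³⁵S]-prodrug dose to rats, i.v. tail-vein bolus (PEG 400/saline vehicle) or oral gavage (citric acid buffer pH 2.5), 5 ml/kg. Urine and feces collected ~1, 4 and 24 h postdose. Radioactivity counted by liquid scintillation and expressed as % of administered dose. Mean and S.D. from nine rats per sex.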

[2] = Drug excretion in female Sprague-Dawley rat urine at 10 mg/kg, po administered as single dose measured at 0 to 24 hrs post-dose by liquid scintillation counting analysis; assay type: ADME, organism-based; parameters: dose 10 mg/kg, route oral; summary of the method: as §1
Rattus norvegicus [3] = assay: Cmax in male Sprague-Dawley rat at 10 mg/kg, po administered as single dose by liquid scintillation counting analysis; assay type: ADME, organism-based; parameters: dose 10 mg/kg, route oral
Summary of the method: (§2)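 Single dose of [³⁵S]-labelled prodrug to rats, i.v. tail-vein bolus in 25% PEG 400/75% saline or oral gavage in 0.05 M citric acid buffer pH 2.5, 5 ml/kg. Retro-orbital blood into EDTA at 1, 4 or 24 h; plasma by centrifugation. Radioactivity by liquid scintillation counting as µg-Eq/ml. Noncompartmental sparse-sampling analysis gives Cmax and AUC; nine rats per sex.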

[4] = Drug excretion in female Sprague-Dawley rat urine at 10 mg/kg, iv administered as bolus dose measured at 4 to 24 hrs post-dose by liquid scintillation counting analysis; assay type: ADME, organism-based; parameters: dose 10 mg/kg, route intravenous; summary of the method: as §1
[5] = Drug excretion in female Sprague-Dawley rat feces at 10 mg/kg, iv administered as bolus dose measured at 4 to 24 hrs post-dose by liquid scintillation counting analysis; assay type: ADME, organism-based; parameters: dose 10 mg/kg, route intravenous; summary of the method: as §1
Rattus norvegicus [6] = assay: AUC in female Sprague-Dawley rat at 10 mg/kg, iv administered as bolus dose by liquid scintillation counting analysis; assay type: ADME, organism-based, Plasma; parameters: dose 10 mg/kg, route intravenous; summary of the method: as §2
Brain [7] = assay: Drug uptake in Sprague-Dawley rat brain at 10 mg/kg, po administered as single dose measured at 1 to 24 hrs post-dose by liquid scintillation counting analysis; assay type: ADME, organism-based; parameters: dose 10 mg/kg, route oral
Summary of the method: (§3)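 Single i.v. tail-vein bolus or oral gavage of [³⁵S]-prodrug to rats, 5 ml/kg. Euthanised by i.p. pentobarbital overdose at 1, 4 or 24 h. Retro-orbital blood collected; liver, lung, kidney, heart, brain and spleen frozen. Tissues homogenised, solubilised and counted by liquid scintillation. Radioactivity given as µg-Eq/g and % of dose.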

Rattus norvegicus [8] = assay: AUC in female Sprague-Dawley rat at 10 mg/kg, po administered as single dose by liquid scintillation counting analysis; assay type: ADME, organism-based, Plasma; parameters: dose 10 mg/kg, route oral; summary of the method: as §2
Rattus norvegicus [9] = assay: Terminal half life in male Sprague-Dawley rat at 10 mg/kg, iv administered as bolus dose by liquid scintillation counting analysis; assay type: ADME, organism-based; parameters: dose 10 mg/kg, route intravenous
Summary of the method: (§4)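 Radioactivity in plasma from rats given a single [35S]-labelled dose, iv (tail vein, 25% PEG 400/75% saline) or oral gavage (0.05 M citric acid, pH 2.5), sampled at 1, 4 and 24 h, measured by liquid scintillation as µg-Eq/ml. Elimination t1/2 and Tmax were derived by noncompartmental analysis with sparse sampling, from nine male and nine female rats.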

Rattus norvegicus [10] = assay: Drug recovery in male Sprague-Dawley rat at 10 mg/kg, po administered as single dose measured after 24 hrs by liquid scintillation counting analysis; assay type: ADME, organism-based; parameters: dose 10 mg/kg, route oral
Summary of the method: (§5)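 Rats got a single i.v. bolus or oral gavage dose of [³⁵S]-prodrug at 5 ml/kg over a 24 h study. Radioactivity in blood, tissues, carcass, urine and feces measured by liquid scintillation counting. Total recovery given as % of administered dose at 24 h.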

[11] = Drug excretion in male Sprague-Dawley rat urine at 10 mg/kg, iv administered as bolus dose measured at 4 to 24 hrs post-dose by liquid scintillation counting analysis; assay type: ADME, organism-based; parameters: dose 10 mg/kg, route intravenous; summary of the method: as §1
[12] = Drug excretion in female Sprague-Dawley rat feces at 10 mg/kg, po administered as single dose measured at 4 to 24 hrs post-dose by liquid scintillation counting analysis; assay type: ADME, organism-based; parameters: dose 10 mg/kg, route oral; summary of the method: as §1
Rattus norvegicus [13] = assay: Tmax in female Sprague-Dawley rat at 10 mg/kg, po administered as single dose by liquid scintillation counting analysis; assay type: ADME, organism-based; parameters: dose 10 mg/kg, route oral; summary of the method: as §4
Plasma = assay: Drug uptake in Sprague-Dawley rat plasma at 10 mg/kg, po administered as single dose measured at 4 hrs post-dose by liquid scintillation counting analysis; assay type: ADME, organism-based; parameters: dose 10 mg/kg, route oral
Summary of the method: (§6)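 [35S]-labelled prodrug given once to rats, iv bolus via tail vein (25% PEG 400/75% saline) or oral gavage (0.05 M citric acid buffer, pH 2.5), 5 ml/kg. Rats euthanised at 1, 4 or 24 h. Liver, lung, kidney, heart, brain, spleen, tail and retro-orbital plasma were collected. Samples were homogenised and solubilised, and radioactivity was counted by liquid scintillation. Values are µg-equivalent/ml or g and % of dose.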

[14] = Drug excretion in female Sprague-Dawley rat urine at 10 mg/kg, iv administered as bolus dose measured at 1 to 4 hrs post-dose by liquid scintillation counting analysis; assay type: ADME, organism-based; parameters: dose 10 mg/kg, route intravenous; summary of the method: as §1
Rattus norvegicus [15] = assay: Drug recovery in female Sprague-Dawley rat at 10 mg/kg, iv administered as bolus dose measured after 24 hrs by liquid scintillation counting analysis; assay type: ADME, organism-based; parameters: dose 10 mg/kg, route intravenous; summary of the method: as §5
Brain [16] = assay: Drug uptake in Sprague-Dawley rat brain at 10 mg/kg, iv administered as bolus dose measured at 1 to 24 hrs post-dose by liquid scintillation counting analysis; assay type: ADME, organism-based; parameters: dose 10 mg/kg, route intravenous; summary of the method: as §3
[17] = Drug excretion in male Sprague-Dawley rat urine at 10 mg/kg, iv administered as bolus dose measured at 0 to 24 hrs post-dose by liquid scintillation counting analysis; assay type: ADME, organism-based; parameters: dose 10 mg/kg, route intravenous; summary of the method: as §1
Rattus norvegicus [18] = assay: Cmax in female Sprague-Dawley rat at 10 mg/kg, iv administered as bolus dose by liquid scintillation counting analysis; assay type: ADME, organism-based; parameters: dose 10 mg/kg, route intravenous; summary of the method: as §2
Liver = assay: Drug uptake in Sprague-Dawley rat liver at 10 mg/kg, po administered as single dose measured at 4 hrs post-dose by liquid scintillation counting analysis; assay type: ADME, organism-based; parameters: dose 10 mg/kg, route oral; summary of the method: as §6
[19] = Drug excretion in female Sprague-Dawley rat feces at 10 mg/kg, po administered as single dose measured at 0 to 24 hrs post-dose by liquid scintillation counting analysis; assay type: ADME, organism-based; parameters: dose 10 mg/kg, route oral; summary of the method: as §1
Rattus norvegicus [20] = assay: AUC in male Sprague-Dawley rat at 10 mg/kg, iv administered as bolus dose by liquid scintillation counting analysis; assay type: ADME, organism-based, Plasma; parameters: dose 10 mg/kg, route intravenous; summary of the method: as §2
Rattus norvegicus [21] = assay: Cmax in male Sprague-Dawley rat at 10 mg/kg, iv administered as bolus dose by liquid scintillation counting analysis; assay type: ADME, organism-based; parameters: dose 10 mg/kg, route intravenous; summary of the method: as §2
Kidney = assay: Drug uptake in Sprague-Dawley rat kidney at 10 mg/kg, iv administered as bolus dose measured at 1 to 24 hrs post-dose by liquid scintillation counting analysis; assay type: ADME, organism-based; parameters: dose 10 mg/kg, route intravenous; summary of the method: as §3
[22] = Drug excretion in male Sprague-Dawley rat feces at 10 mg/kg, iv administered as bolus dose measured at 1 to 4 hrs post-dose by liquid scintillation counting analysis; assay type: ADME, organism-based; parameters: dose 10 mg/kg, route intravenous; summary of the method: as §1
Rattus norvegicus [23] = assay: Drug recovery in female Sprague-Dawley rat at 10 mg/kg, po administered as single dose measured after 24 hrs by liquid scintillation counting analysis; assay type: ADME, organism-based; parameters: dose 10 mg/kg, route oral; summary of the method: as §5
[24] = Drug excretion in female Sprague-Dawley rat feces at 10 mg/kg, iv administered as bolus dose measured at 0 to 24 hrs post-dose by liquid scintillation counting analysis; assay type: ADME, organism-based; parameters: dose 10 mg/kg, route intravenous; summary of the method: as §1
[25] = Drug excretion in female Sprague-Dawley rat urine at 10 mg/kg, iv administered as bolus dose measured at 0 to 24 hrs post-dose by liquid scintillation counting analysis; assay type: ADME, organism-based; parameters: dose 10 mg/kg, route intravenous; summary of the method: as §1
Lung = assay: Drug uptake in Sprague-Dawley rat lung at 10 mg/kg, po administered as single dose measured at 4 hrs post-dose by liquid scintillation counting analysis; assay type: ADME, organism-based; parameters: dose 10 mg/kg, route oral; summary of the method: as §6

CO[C@@H]1[C@H](OP(=O)(OC[C@H]2O[C@@H](n3cnc4c(N)ncnc43)C[C@@H]2O)[35S]COC(=O)OC(C)C)[C@@H](CO)O[C@H]1n1ccc(=O)[nH]c1=O (some centres undefined)
Drug excretion [1]: 35.71%
Drug excretion [2]: 36.88%
Cmax (Rattus norvegicus [3]): 2.53 ugequiv/ml
Drug excretion [4]: 36.79%
Drug excretion [5]: 9.44%
AUC (Rattus norvegicus [6]): 35.21 ugequiv.h/ml
Drug uptake (Brain [7]): <= 0.5%
AUC (Rattus norvegicus [8]): 27.37 ugequiv.h/ml
beta t1/2 (Rattus norvegicus [9]): 7.8 h
Drug recovery (Rattus norvegicus [10]): 83%
Drug excretion [11]: 29.6%
Drug excretion [12]: 2.68%
Tmax (Rattus norvegicus [13]): 4 h
Drug uptake (Plasma): Active
Drug excretion [14]: 6.34%
Drug recovery (Rattus norvegicus [15]): 84.9%
Drug uptake (Brain [16]): <= 0.5%
Drug excretion [17]: 56.15%
Cmax (Rattus norvegicus [18]): 4.49 ugequiv/ml
Drug uptake (Liver): Active
Drug excretion [19]: 2.72%
AUC (Rattus norvegicus [20]): 53.58 ugequiv.h/ml
Cmax (Rattus norvegicus [21]): 6.51 ugequiv/ml
Drug uptake (Kidney): Active
Drug excretion [22]: 0.01%
Drug recovery (Rattus norvegicus [23]): 80.4%
Drug excretion [24]: 9.44%
Drug excretion [25]: 58.94%
Drug uptake (Lung): Active
